# Bioassay records deposited in PubChem by several laboratories.
# Many of the other results were omitted from the sample, so hits are more common in it than they were.
# Mdm2 ligase inh = inhibitors of human Mdm2 E3 ubiquitin ligase. signal enhancement, % at 5 µM. cell-based MDM2 ubiquitination luciferase reporter, 2 h; 0 = plate control, 100 = twice control, blank-subtracted. Q00987. hit rate 0.11% among 210,000;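 active = signal enhancement of 30% or more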;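 note: luminescence tracks abundance of the self-degrading MDM2-luciferase fusion protein; higher signal means inhibition of MDM2 E3 ligase activity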
# Target sequence (Q00987 whole entry, looked up, the tested form may be a part): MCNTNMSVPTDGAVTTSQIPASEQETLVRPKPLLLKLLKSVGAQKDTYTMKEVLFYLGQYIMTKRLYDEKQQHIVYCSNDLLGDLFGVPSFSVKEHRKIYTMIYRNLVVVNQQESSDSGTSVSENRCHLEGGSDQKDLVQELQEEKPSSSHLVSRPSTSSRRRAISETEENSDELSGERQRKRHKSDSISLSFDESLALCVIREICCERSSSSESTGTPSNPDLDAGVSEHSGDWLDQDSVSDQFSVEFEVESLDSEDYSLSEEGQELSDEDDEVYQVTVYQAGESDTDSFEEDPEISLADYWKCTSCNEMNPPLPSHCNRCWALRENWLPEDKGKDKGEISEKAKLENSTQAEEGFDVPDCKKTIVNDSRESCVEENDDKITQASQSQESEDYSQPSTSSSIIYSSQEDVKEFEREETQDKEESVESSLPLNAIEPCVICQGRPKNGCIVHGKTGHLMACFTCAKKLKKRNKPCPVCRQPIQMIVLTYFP
#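 Test system: mammalian cells stably expressing self-ubiquitinating, self-degrading MDM2 E3–luciferase fusion; Amount: 2000 cells in each well; Medium: DMEM; Schedule: 4 h settle plus 2 h compound, 37 °C; Technique: SteadyLite luciferase luminescence after 15 min room-temperature reagent incubation; Benchmarks: plate control and blank wells.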
# S1P3 antagonist = blocks the human S1P3 receptor; hit rate 0.27% among 170,000; inhibition, % at 4.98 µM; CHO S1P3 NFAT-BLA reporter, FRET fluorescence, antagonist mode; Q99500;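 active = inhibition above the plate cutoff, the mean inhibition of test wells on that plate plus 3 SD, cut at about 28% in these data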;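 note: cells challenged with S1P at its EC80 of 0.8 µM; blue over green emission ratio from cleaved BLA substrate after 4 h stimulation; 0% = S1P-stimulated wells and 100% = unstimulated DMSO-only wells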
# S1P4 agonist = human S1P4 receptor agonism. AID 1509. activation, % at 4.98 µM. O95977. S1P4-expressing cell line, agonist reporter assay. hit rate 0.35% among 220,000; in the data active = activation above about 11%;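 note: 0% = DMSO vehicle and 100% = reference agonist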
# S1P4 antagonist = antagonists of human S1P4 receptor; S1P4-expressing cells, antagonist mode, reporter read-out; inhibition, % at 4.98 µM; O95977; hit rate 0.26% among 220,000; in the data active = inhibition above about 29%;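 note: 0% = wells stimulated with agonist and 100% = vehicle wells without agonist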
# Lmaj promast = Leishmania major promastigote growth inhibition; Leishmania major promastigotes, resazurin fluorescence viability; inhibition, % at 10 µM; hit rate 9% among 200,000; AID 1063; in the data active = inhibition above about 50%;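 note: promastigotes grown with compound for 44 hours at 28 °C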
# Numbers without * were called inactive; x = no result shown.
SMILES,Mdm2 ligase inh,S1P3 antagonist,S1P4 agonist,S1P4 antagonist,Lmaj promast
CO/N=C/c1ccc(Oc2ccc(C)cc2)nc1,-12,x,-1,5,-8
Cn1cc(C(=O)N/N=C/C=C/c2ccccc2)ccc1=O,0,-6,0,-4,36
COc1cccc(-c2noc(CCC(=O)NCC3CCCO3)n2)c1 (stereo unspecified),-1,-28,0,1,-3
COc1ccccc1-c1nn2c(-c3ccco3)nnc2s1,1,x,-1,-6,67*
Cc1cc(NCCCn2ccnc2)n2nc(C)c(-c3ccc(Cl)cc3)c2n1,-12,x,-3,9,98*
O=C(c1ccoc1)N1CCC(CO)(CCc2ccccc2)CC1,-1,1,1,-2,-4
CCNC(=S)N(CCc1ccccc1C)Cc1cc2cc(OC)c(OC)cc2[nH]c1=O,-11,-7,1,-10,75*
COc1cc(C(=O)NCCCc2nc3ccccc3n2Cc2cc(C)ccc2C)cc(OC)c1OC,x,-8,1,8,69*
CCC(c1nnc(SCC(=O)Nc2ccc(Cl)cc2C(F)(F)F)n1C1CCCCC1)N(C)C (stereo unspecified),-16,2,0,-2,-2
O=C1c2ccccc2NC(c2ccccc2)N1/N=C/c1ccccc1 (stereo unspecified),-3,x,1,-9,5
CCn1c(=O)c([N+](=O)[O-])c(NCC(O)c2ccccc2)c2ccccc21 (stereo unspecified),-46,4,1,-2,100*
Cc1cc(N/N=C/c2ccc(O)c(C)c2O)nc(-c2ccccc2O)n1,-25,-7,-3,14,93*
Cc1ccc2oc(C(Cl)(Cl)Cl)cc(=O)c2c1,-1,x,0,-14,56*
COc1ccc(NC(=O)c2cccc(S(=O)(=O)N3CCc4ccccc43)c2)cn1,-4,-12,1,-10,94*
O=C(/C=C/c1ccccc1)c1ccc(NC2=NCCCS2)cc1,-4,0,0,-2,100*
CCCn1c(O)c(N=NC(=O)c2ccco2)c2ccccc21,-21,-10,2,-15,68*
Cc1cc(S(=O)(=O)N2CCCOC2CNC(=O)C(=O)NCc2ccco2)ccc1F (stereo unspecified),-21,0,-1,-13,0
Cc1cc(C)c(OCC(=O)Nc2nc(-c3ccccn3)cs2)c(C)c1,-10,-18,1,-16,87*
COc1ccc(NS(=O)(=O)c2cccc(C(=O)N/N=C(\C)c3ccncc3)c2)cc1,6,-7,0,-8,59*
Cc1ccc(NC(=S)Nc2nc(CC(=O)Nc3ccccc3)cs2)cc1,-13,x,-1,-3,6
N#C/C(=C\c1ccco1)C(=O)Nc1cccc2ncccc12,-8,11,2,-1,-6
CC(C)c1ccc(S(=O)(=O)N2CCCCC2)cc1,-5,-16,-1,-3,18
COc1ccc(Cl)c(Cn2c(NCCCO)nc3c2c(=O)n(C)c(=O)n3C)c1,-8,-42,3,-4,2
COc1ccc2c(=O)c3c(=O)n(Cc4ccco4)c(-c4ccccc4)nc3oc2c1,6,16,-1,-16,62*
N/C(=N\OC(=O)/C=C/c1ccccc1)c1ccncc1,-9,-1,1,6,14
SMILES,Mdm2 ligase inh,S1P3 antagonist,S1P4 agonist,S1P4 antagonist,Lmaj promast
COCCSc1ccccc1C(=O)Nc1cc([N+](=O)[O-])ccc1OC,-14,3,-1,-11,-2
CCN1CCCC1CNCc1ccc(OCc2ccc(Cl)nc2)c(OC)c1 (stereo unspecified),-14,-10,1,-9,x
Cc1ccccc1NC(=O)Cn1nnc2ccccc21,-88,-18,1,-8,-16
CC(C)Oc1cccc(C(=O)C2CCCN(Cc3ccc(Oc4ncccn4)cc3)C2)c1 (stereo unspecified),-2,4,-2,-8,79*
Nc1ccc(CN2CCN(c3ccc4ccccc4n3)CC2)cc1,x,12,x,x,x
C=CCN1C(=Nc2cccnc2)SCC1(O)c1ccc(C)cc1 (stereo unspecified),-10,-4,0,-1,61*
Cc1cccc(NS(=O)(=O)c2ccc3nc(-c4ccccc4)[nH]c3c2)c1C,-3,8,-1,-9,59*
CC1=C(C)/C(=N\OC(=O)/C=C/c2ccccc2)C=CC1=O,3,x,0,-1,100*
Cc1nc(CSc2nsc(/C=C/N(C)C)c2C#N)cs1,31*,-1,0,0,1
CCCNC(=O)NC(=O)COC(=O)c1cccc(NS(=O)(=O)c2ccc(F)c(F)c2)c1,-3,-15,1,0,55*
O=C(O)[C@H](Cc1ccccc1)NC(=O)N1CCN(c2ccccc2)CC1,-9,-11,1,8,x
CC(C)C(=O)Nc1sc2c(c1-c1nc3ccccc3[nH]1)CCCC2,-44,x,-2,-14,61*
C/C(=N\Nc1nc2ccccc2[nH]1)c1ccc(Cl)s1,-4,16,-2,3,90*
CC1CCN(CCCCOc2cccc(Br)c2)CC1,-1,-6,0,-5,95*
Cc1nn(-c2ccc(Cl)cc2)c(Cl)c1/C=C(\C#N)C(N)=O,-6,-5,0,-4,24
O=C(c1ccc2c(c1)OCO2)N(c1ccccc1)C1C=CS(=O)(=O)C1 (stereo unspecified),-11,2,0,-23,-7
CC1(C)c2ssc(=S)c2-c2ccccc2N1C(=O)CSC1=NCCS1,-6,x,1,-25,5
CCOCCCNC(=O)CCCOc1ccccc1,4,-12,0,20,-13
O=C(O)c1ccc2c(c1)N(Cc1ccccc1F)C(=O)c1ccccc1S2=O (stereo unspecified),71*,-19,1,-6,-9
CCSc1nnc(NC(=O)CSc2nnc(C)c(=O)n2N)s1,2,-17,1,-10,0
OCC1(CCOc2ccccc2)CCN(C2Cc3ccccc3C2)CC1,2,3,2,2,88*
Cc1cc(NC(=O)c2cccc([N+](=O)[O-])c2)n(-c2ccccc2)n1,0,1,0,-7,0
Cc1nnn(C23CC4CC(CC(CC(=O)Nc5ccc(C)c(Cl)c5)(C4)C2)C3)n1,-4,3,0,-15,95*
Cc1ccc(S(=O)(=O)/N=C2/C=C(Sc3ncn[nH]3)C(=O)c3ccccc32)c(C)c1,6,-4,2,-25,99*
COc1ccc(CC(=O)Nc2nc3ccccc3[nH]2)cc1,-4,11,0,-43,x
COc1ccc(C(C)(C)C)cc1NC(=O)Nc1ccc2c(c1)OCO2,4,59*,-2,1,100*
